Compound activity (PubChem BioAssay)
A selection: hits, their analogues and other compounds. The true share with any hit is near 2.2%.
CDK5 inh = inhibitors of human CDK5/p35 kinase; 0.01% of 330,000 active; AID 488839; inhibition, % at 10 µM; Recombinant CDK5/p35, ADP-Glo luminescence, 60 min; Q00535+Q15078;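 active = highest replicate inhibition of at least 50% and at least 75% of replicates reaching 50%; inconclusive = only one of the two criteria met; inactive = both criteria failed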;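 also: plate controls were DMSO neutral control for no effect and GW8510 at 10 µM for full effect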
CAL PDZ FP-1 = CAL PDZ (human) peptide binding inhibition; Q9HD26; purified CAL PDZ, TMR-peptide fluorescence polarization, 1 h; inhibition, % at 24.9 µM; 0.92% of 300,000 active;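 active = mean inhibition of at least 30% with at least half of replicates also reaching 30%; inconclusive = no clear call, values can overlap the other calls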;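 also: 0% = DMSO neutral control and 100% = excess unlabeled competitor peptide PRC23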
DYRK1A inh = blocks rat Dyrk1A kinase activity; inhibition, % at 12.5 µM; 0.43% of 310,000 active; ADP-Glo luminescence, NFATc1 peptide; in the data active = inhibition above about 50%;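 also: plate controls were vehicle with enzyme for no effect and no enzyme for full effect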
Rtt109 Vps75 = inhibitors of Candida albicans Rtt109/Vps75 histone acetyltransferase; Q5AAJ8; purified Rtt109/Vps75, ThioGlo CoA-SH fluorescence, 4 h; inhibition, % at 34.9 µM; 0.16% of 330,000 active; AID 540336;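 active = inhibition of at least 50% in every replicate; inconclusive = best replicate reaches 50% inhibition but some replicates fall short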
Target sequence (Q5AAJ8 whole entry, looked up): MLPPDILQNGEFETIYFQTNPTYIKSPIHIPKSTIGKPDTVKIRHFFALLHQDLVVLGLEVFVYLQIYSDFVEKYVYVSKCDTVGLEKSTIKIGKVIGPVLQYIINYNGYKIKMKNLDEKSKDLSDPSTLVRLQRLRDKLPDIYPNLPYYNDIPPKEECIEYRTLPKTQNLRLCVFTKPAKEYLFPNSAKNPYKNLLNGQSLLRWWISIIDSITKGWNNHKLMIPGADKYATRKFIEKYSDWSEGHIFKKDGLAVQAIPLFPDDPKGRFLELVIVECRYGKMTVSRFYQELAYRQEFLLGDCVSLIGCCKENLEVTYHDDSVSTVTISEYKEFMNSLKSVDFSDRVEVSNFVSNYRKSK
CAL PDZ FP-2 = blocks peptide binding to human CAL PDZ domain | Q9HD26 | purified CAL PDZ, TMR-peptide fluorescence polarization, 1 h | inhibition, % at 20 µM | 0.02% of 330,000 active | AID 504414;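 active = highest replicate inhibition of at least 40%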;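 also: plate controls were DMSO neutral control wells for no effect and unlabeled competitor peptide control wells for full effect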
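Test system: purified CerCALP PDZ construct; Compound dosing: one concentration, 20 µM compound; Also added: TMR-labelled reporter peptide T*-PRC34 bound in PDZ groove; Read-out: inhibition from polarization loss; Controls: unlabelled peptide and DMSO controls; Signal: FP readout, S and P plane fluorescence; Incubation: 1 h at RT.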
dFosB act-1 = enhances mouse delta FosB homodimer DNA binding. P13346. purified delta FosB, TAMRA-CDK5 oligo fluorescence polarization; percent of positive-control signal above neutral wells. activation, % at 25 µM. 0.99% of 340,000 active;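 active = mean activation above about 17%, with every replicate also reaching it, limit read from the data, passing the limit was not always enough; inconclusive = only one of the two conditions met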
Target sequence (P13346 whole entry, looked up): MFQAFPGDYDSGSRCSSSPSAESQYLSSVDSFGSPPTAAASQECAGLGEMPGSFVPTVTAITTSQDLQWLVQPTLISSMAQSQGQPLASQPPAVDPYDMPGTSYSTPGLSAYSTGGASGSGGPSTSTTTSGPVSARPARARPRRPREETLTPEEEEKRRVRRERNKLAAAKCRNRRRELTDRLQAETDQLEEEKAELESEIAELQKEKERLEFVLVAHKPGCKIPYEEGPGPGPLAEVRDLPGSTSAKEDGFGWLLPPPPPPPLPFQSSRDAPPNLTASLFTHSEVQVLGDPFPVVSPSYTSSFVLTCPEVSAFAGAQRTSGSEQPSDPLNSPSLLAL
dFosB act-2 = enhances mouse delta FosB homodimer binding to DNA; activation, % at 24.9 µM; shares compounds with dFosB act-1; 2,400 tested, under 10 active; purified delta FosB, TAMRA-CDK5 oligo fluorescence polarization; normalised: neutral wells 0, positive control 100;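 active = highest replicate activation at or above 34% and every replicate reaching that threshold; inconclusive = meets only one of the two criteria; inactive = meets neither criterion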;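 also: higher polarization means more probe DNA bound by delta FosB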
* hit, by the source's call; ? = inconclusive; · = no result given.

SMILES	CDK5 inh	CAL PDZ FP-1	DYRK1A inh	Rtt109 Vps75	CAL PDZ FP-2	dFosB act-1	dFosB act-2
COc1ccc(C(=O)NC(=S)Nc2cccc(NC(=O)c3ccco3)c2)cc1[N+](=O)[O-]	1.4	-3.5	·	4.5	-2.7	5.0	·
NS(=O)(=O)c1ccc(NC(=O)COC(=O)/C(=C/c2cccs2)c2cccs2)cc1	-3.3	-2.4	-1.0	12.0	-2.6	27.1*	1.4
CSc1nc2ccc3nc(NC(=O)C4COc5ccccc5O4)sc3c2s1 (stereo not given)	0.6	6.1	43.4	0.1	-0.7	70.1*	-0.8
Cc1cc(C)n2cc(CSc3nc4cc(Cl)ccc4o3)nc2n1	-0.1	-4.5	10.9	0.8	-1.9	0.9	·
Cc1cc(C)cc(NC(=O)N2CCN(S(C)(=O)=O)CC2)c1	-1.2	-4.2	-5.3	3.7	0.1	0.4	·
COc1ccc(-c2csc(NC(=S)NC(=O)c3ccc(S(=O)(=O)N(C)C)cc3)n2)cc1OC	0.1	-6.0	0.1	-12.0	-3.5	28.6*	-0.3
O=C(O)Cn1nnnc1SCC(=O)Nc1ccc(F)cc1F	-3.8	-0.8	-2.1	-3.2	-0.4	-7.8	·
Cc1ccc(S(=O)(=O)Nc2ccc(S(=O)(=O)Nc3nccs3)cc2)cc1C	0.6	-5.3	3.6	-6.5	-0.2	-1.9	·
Cc1onc(-c2c(Cl)cccc2Cl)c1C(O)c1ccc(F)cc1 (stereo not given)	-0.7	-4.0	-2.6	-3.6	·	-8.1	·
O=c1c(-c2c(O)cc(O)c3c2O[C@H](c2ccc(O)cc2)CC3)c(-c2ccc(O)cc2)oc2cc(O)cc(O)c12	-1.3	-2.2	34.9	16.0	-1.0	30.8*	7.3
COCCNC(=O)C1Cc2cc(S(=O)(=O)N3CCCC3)ccc2N1C(C)=O (stereo not given)	-4.7	-0.6	4.4	-5.0	-1.3	1.7	·
Cc1ccccc1NC(=O)CSc1nnc(NC(=O)C2CC2)s1	-2.2	-5.0	-5.2	4.8	-0.3	-4.6	·
COc1cc(/C=N\NC(=O)c2ccc(C)nc2)ccc1OC(=O)c1ccco1	-1.9	3.2	1.4	15.9	-4.3	-14.0	·
Cc1cc(NC(=O)CSc2nc3ccccc3c(=O)n2Cc2ccccc2)no1	1.4	-0.2	8.3	-11.2	1.0	-0.7	·
COC(=O)c1ccc(OCC(=O)Nc2ccsc2C(=O)OC)cc1	1.7	-2.4	3.5	2.6	-2.2	35.7*	2.4
O=c1[nH]c(SCc2ccccc2)nc2ccsc12	-0.7	2.3	-5.7	·	-0.3	0.4	·
COc1ccc(C2/C=C\CN(CC(C)C)CC(=O)N2Cc2cccc(F)c2)cc1 (stereo not given)	3.5	-6.0	2.1	6.2	-0.2	-4.0	·
COc1ccc(C(=O)CSc2nc(N)nc(SC)c2C#N)cc1	-1.9	-1.7	-0.1	0.3	-0.2	56.4*	3.7
CC(Oc1ccc(C(=O)c2ccc(F)cc2)cc1)C(=O)N1CCOCC1 (stereo not given)	-0.9	-2.3	1.0	-4.0	-2.0	-2.8	·
O=C(COc1ccc([N+](=O)[O-])cc1)Nc1ccccc1C(=O)NC1CC1	0.1	-2.1	17.1	20.4	-3.0	25.6*	2.4
COc1ccc(OCC(=O)Nc2nc3ccc(NC(C)=O)cc3s2)cc1	-6.3	·	-0.1	-4.5	-0.8	22.9*	7.8
CCOc1ccccc1C(=O)N[C@H](C(=O)Nc1ccc(OC)c(S(=O)(=O)N2CCOCC2)c1)C(C)C	0.9	5.9	0.7	27.3	-0.7	-8.9	·
CCc1ccc(NC(=O)CN(c2ccc(OC)cc2)S(=O)(=O)c2c(C)nn(C)c2C)cc1	-0.9	-5.2	-4.0	1.6	-1.5	-8.1	·
COc1ccc(OC)c(NC(=O)c2cc(S(=O)(=O)N3CCCC3)cn2C)c1	0.2	·	3.5	6.0	-1.0	-6.1	·
COc1ccc(C(=O)Nc2ccccc2-c2nnn(CC(=O)Nc3ccc4c(c3)OCCO4)n2)cc1	1.5	-12.3	·	-3.5	-0.5	33.3*	2.4
SMILES	CDK5 inh	CAL PDZ FP-1	DYRK1A inh	Rtt109 Vps75	CAL PDZ FP-2	dFosB act-1	dFosB act-2
c1ccc(-n2cc(CN3CCCC(CN4CCCC4)C3)c(-c3ccc4c(c3)OCO4)n2)cc1 (stereo not given)	-0.9	-3.5	-24.3	3.0	-2.6	27.2*	-6.3
O=C(Nc1ccc(NC(=O)c2ccccc2O)cc1)Nc1ccc(F)cc1F	-0.5	-4.4	·	-6.0	-0.9	31.8*	6.9
CC(=O)Nc1ccc(S(=O)(=O)NCCC(=O)Nc2cccc(Cl)c2)cc1	-0.6	-10.3	-2.3	-7.0	-2.6	-1.4	·
Cc1cc(C)cc(NC(=O)CCc2nc3ccccc3[nH]2)c1	-0.3	-0.6	-6.8	-0.4	-0.4	28.2*	-1.2
CN(C)CCCN(C(=O)c1ccc2ccccc2c1)c1nc2cc3c(cc2s1)OCO3	0.0	-8.1	1.5	15.3	-3.0	6.2	·
COc1ccc(/C=N/NC(=O)c2ccc(NC(C)=O)cc2)cc1COc1ccc(F)cc1F	-2.8	-3.8	0.4	2.4	-1.1	68.0*	-0.3
COc1ccc(/C=C2\SC(=O)N(CC(=O)Nc3ccc(O)cc3)C2=O)cc1OC	-0.6	-7.7	-2.4	0.9	0.0	24.5*	0.5
O=C(CSc1nc2cc(Cl)c(Cl)cc2[nH]1)c1ccc2c(c1)OCO2	2.5	-2.4	4.9	-6.6	-0.1	28.1*	3.6
CCOC(=O)CCC(=O)Nc1ccc(S(=O)(=O)Nc2cc(OC)nc(OC)n2)cc1	-1.6	-3.5	·	-1.4	-0.3	3.2	·
CCOc1ccc(NC(=O)Cn2nnc(-c3ccccc3NC(=O)C3CC3)n2)cc1	-1.2	1.3	-3.4	1.8	-1.8	59.8*	0.9
Cc1ccc(-c2ccc(=O)n(CC(=O)NCC3COCCO3)n2)cc1 (stereo not given)	-1.4	-0.7	-3.4	0.3	-4.1	1.8	·
Cc1cc(C)cc(NC(=O)Cn2nnc(C(=O)NCc3ccc(F)cc3)c2N)c1	2.3	2.8	0.4	18.9	-3.6	57.8*	3.4
COC(=O)c1ccc(NC(=O)CNC(=O)c2sc3ccccc3c2Cl)cc1	-1.2	0.3	2.3	4.0	-0.7	53.5*	3.1
COc1ccc(N(CC(=O)N2CCN(c3ccc(Cl)cc3)CC2)S(=O)(=O)c2c(C)n[nH]c2C)cc1	1.0	·	4.0	19.4	-0.7	77.2*	0.3
Cc1n[nH]c(C)c1S(=O)(=O)N1CCN(S(=O)(=O)c2ccccc2C#N)CC1	0.9	1.6	6.5	-1.5	-0.6	-0.8	·
NS(=O)(=O)c1ccc(NC(=O)c2cccc(N3C(=O)c4ccccc4C3=O)c2)cc1	2.4	19.7	1.0	-2.9	1.9	111.3*	5.4
Cc1ccccc1NC(=O)CSc1nc2scc(C)c2c(=O)[nH]1	-1.9	-0.3	-0.4	-8.7	-3.2	27.5*	3.0
CC1(C)Cc2c(sc(NC(=O)c3ccccc3Cl)c2C(=O)O)CO1	0.6	0.1	-1.4	2.5	-2.5	2.2	·
Cc1cc(C)c(NC(=O)Cn2c(=O)n(Cc3ccco3)c(=O)c3ccccc32)c(C)c1	1.3	·	5.0	10.4	-2.0	63.6*	6.1
